An excerpt weighted towards active compounds, which were near 4.1% of everything screened.
KCC2 mod – modulates chloride dependent transport by human KCC2; KCC2 cells, thallium flux FluoZin-2 fluorescence; B-score of Tl+ flux slope (higher = more flux/activation; lower = inhibition) at 10 µM; 190,000 compounds, 2.2% hits; AID 1456;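 active = thallium flux slope and its plate-corrected score both differing from the plate sample mean at a set confidence after two filtering rounds, in either direction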;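 note: slope of fluorescence scaled to starting intensity during 10 to 20 s after thallium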
hERG rescue – hERG (human) protection from proarrhythmic block; Q12809; CHO-hERG, FluxOR thallium flux, dofetilide IC70 present; activation (rescue from dofetilide block), less the hit threshold, % at 10 µM; 310,000 compounds, 0.51% hits;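 active = activation above the mean of controls blocked by dofetilide plus 5 SD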;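 note: thallium influx through hERG after potassium depolarization seen as dye fluorescence rise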
KCNK3 inh – human KCNK3 channel inhibition, primary screen. CHO-KCNK3 thallium flux, FluxOR fluorescence; stronger effect = lower value. AID 602410. B-score at 10 µM. 340,000 compounds, 0.84% hits;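 active = B-score under library mean minus 4 SD, starting fluorescence ratio at most library mean plus 5 SD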;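 note: more negative B-score means stronger inhibition of thallium flux through KCNK3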
KCNK9 block – inhibitors of human KCNK9 two-pore domain potassium channel; HEK293 KCNK9, FluxOR thallium flux fluorescence; stronger effect = lower value; AID 488922; B-score at 10 µM; 310,000 compounds, 1.2% hits;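 active = ratio B-score over 3 SD below the library mean, with starting fluorescence within 5 SD of its mean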;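 note: negative B-score means less thallium flux so channel inhibition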
KCNQ1 inh – inhibitors of human KCNQ1 potassium channel. P51787. AID 2642. B-score at 10 µM. 310,000 compounds, 1.3% hits. CHO-K1 KCNQ1, FluxOR thallium flux fluorescence; stronger effect = higher value;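 active = compounds whose thallium flux B-score, printed positive for inhibition, exceeds three library SD while starting fluorescence stays within three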;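 note: channel opened by potassium depolarization with thallium stimulus after 20 min compound exposure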
Target sequence (P51787 whole entry, looked up): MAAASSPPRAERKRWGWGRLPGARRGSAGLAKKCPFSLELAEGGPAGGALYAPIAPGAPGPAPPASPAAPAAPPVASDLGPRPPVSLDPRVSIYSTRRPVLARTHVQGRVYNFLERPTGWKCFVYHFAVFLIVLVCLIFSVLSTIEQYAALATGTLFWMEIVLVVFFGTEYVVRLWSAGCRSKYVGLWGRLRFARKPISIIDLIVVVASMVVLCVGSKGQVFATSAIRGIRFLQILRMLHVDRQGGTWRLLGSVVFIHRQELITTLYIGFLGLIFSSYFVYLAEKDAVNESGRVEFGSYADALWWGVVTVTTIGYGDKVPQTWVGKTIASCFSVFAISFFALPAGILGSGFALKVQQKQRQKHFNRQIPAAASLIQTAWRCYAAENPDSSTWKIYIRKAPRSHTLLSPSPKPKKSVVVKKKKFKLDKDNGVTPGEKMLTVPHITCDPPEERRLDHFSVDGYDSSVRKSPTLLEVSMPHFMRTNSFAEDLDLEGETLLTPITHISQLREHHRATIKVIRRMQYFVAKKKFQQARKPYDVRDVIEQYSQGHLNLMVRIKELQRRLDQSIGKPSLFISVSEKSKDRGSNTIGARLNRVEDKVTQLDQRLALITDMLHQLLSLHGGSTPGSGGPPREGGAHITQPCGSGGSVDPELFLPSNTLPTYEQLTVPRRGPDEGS
KCNQ1 pot – potentiates or activates the human KCNQ1 potassium channel; CHO-K1 KCNQ1, thallium flux FluxOR fluorescence; stronger effect = higher value; B-score at 10 µM; AID 2648; 310,000 compounds, 0.35% hits; P51787;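 active = fluorescence ratio B-score, a plate-corrected score, at least three library SD, with initial intensity B-score within 5 SD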
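Assay system: CHO-K1 cells stably expressing KCNQ1; Medium: assay buffer with matched DMSO; Also added: K+/Tl+ depolarizing stimulus; Dosing: single dose; Timing: dye 90 min, compound 20 min, room temperature; Measured by: kinetic FluxOR thallium fluorescence, 10-s 1-Hz baseline, 110-s post-stimulus read; Read-out: peak-minus-minimum fluorescence over initial fluorescence, negative-control normalized, B-scored.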
KCC2 sec1 – confirmation of human KCC2 transport modulators; shares compounds with KCC2 mod; HEK293-KCC2, thallium flux, FluoZin2 fluorescence; stronger effect = higher value; normalised thallium flux (F/F0 slope) at 10 µM; 3,700 compounds, 15% hits;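 active = thallium flux slope above the same plate's solvent-only control mean plus 3 SD; inconclusive = the two replicate wells disagree; inactive = no significant difference from solvent-only control wells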
KCC2 bumet counter – bumetanide-insensitive thallium flux in KCC2 cells with ouabain, counter-screen; shares compounds with KCC2 mod; HEK293-KCC2 + bumetanide/ouabain, thallium flux FluoZin2; stronger effect = higher value; normalized thallium flux at 10 µM; 3,700 compounds, 49% hits; AID 1714;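 active = thallium entry rate above the same plate's blocked-transporter control wells by more than 3 SD; inconclusive = the two repeat wells disagree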;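 note: raw slope of fluorescence over initial fluorescence between 10 and 20 s after thallium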
KCC2 secondary2 – confirmation of human KCC2 transport modulators; HEK293-KCC2, thallium flux FluoZin2 fluorescence; actives lie on both sides; F/F0 rise rate, 10–20 s post-thallium; 3,700 compounds, 23% hits; normalized thallium flux at 10 µM; shares compounds with KCC2 mod;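 active = thallium flux slope more than 3 SD above or below the plate's solvent-only control mean, mostly below; inconclusive = the two repeat wells disagreed; inactive = no significant shift from solvent-only controls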;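 note: raw slope with 0.1% DMSO as baseline and bumetanide as block control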
HEK293 Tl flux – parental HEK flux effect, counter-screen; shares compounds with KCC2 mod; HEK293 parental cells, thallium flux FluoZin2, ouabain; baseline-ratio fluorescence slope, 10–20 s after thallium; thallium flux rate (normalised fluorescence) at 10 µM; 3,700 compounds, 46% hits;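 active = thallium flux rate significantly above the same plate's solvent-only control wells, beyond their mean plus 3 SD; inconclusive = the two replicate wells gave conflicting results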
KCC2 retest ouab – confirmation of human KCC2 modulators with ouabain; shares compounds with KCC2 mod; HEK293-KCC2, thallium flux FluoZin2 fluorescence; bidirectional: low = inhibitor, high = activator; raw Tl+ flux slope (below DMSO = inhibition, above = activation) at 10 µM; 3,700 compounds, 48% hits; AID 1717;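 active = thallium flux slope beyond 3 SD from same-plate DMSO control mean in most replicates, usually higher, sometimes lower; inconclusive = repeat tests gave conflicting results; inactive = no significant difference from controls in most replicates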;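 note: slope of initial-normalized fluorescence between seconds 10 and 20 after thallium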
HEK293 Tl flux2 – counter-screen for KCC2 modulators: effect in parental HEK293 cells; shares compounds with KCC2 mod; thallium flux FluoZin-2 fluorescence slope; thallium flux slope at 10 µM; 3,700 compounds, 33% hits; AID 1718;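 active = thallium flux slope above the same plate's solvent-control mean plus 3 SD in both duplicate wells; inconclusive = duplicate wells that disagreed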;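 note: run without ouabain in cells lacking the KCC2 cotransporter; slope of fluorescence scaled to its starting value between 10 and 20 s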
Starred values were filed as active, the others as inactive; i = inactive; ? = inconclusive; . = not tested or not shown.

SMILES	KCC2 mod	hERG rescue	KCNK3 inh	KCNK9 block	KCNQ1 inh	KCNQ1 pot	KCC2 sec1	KCC2 bumet counter	KCC2 secondary2	HEK293 Tl flux	KCC2 retest ouab	HEK293 Tl flux2
CCOC(=O)c1c(C(C)(C)C)oc2ccc(O)cc12	-6.17*	.	i	.	.	.	0.00796	0.00633	0.0352	0.00786	?	0.0105
COc1cccc(O)c1CN1CCCC(C(=O)c2cccc(C(F)(F)F)c2)C1 (stereo not drawn)	-0.505	-28.7	i	i	i	i	.	.	.	.	.	.
Cc1cc(-c2nnc(SCC(=O)NC3CCCC3)o2)no1	7.14*	-4.7	i	i	i	i	0.00707	0.00465	0.0289	0.0072	0.0175	0.0103
CC(C)Oc1ccc(/C(O)=C2/C(=O)C(=O)N(CCN3CCNCC3)C2c2ccc(C(C)C)cc2)cc1 (stereo not drawn)	.	-3.7	i	i	i	i	.	.	.	.	.	.
COc1ccc(C(=O)c2cn[nH]c2-c2cc(Cl)ccc2O)cc1	-5.07*	-10.4	i	i	i	i	0.00993	0.00602	0.0329	0.0072	0.0221	0.0107
Cc1ccc(C)c(/C=N/n2cc(-c3ccccc3)[nH]c2=S)c1	20.8*	-9.0	i	i	i	i	0.013*	0.0474*	0.0349	0.0546*	0.0415*	0.0144*
CCOC(=O)c1sc(NNC(=O)c2ccc(F)cc2)nc1C	10.9*	-12.6	i	i	i	i	0.0155*	0.0241*	0.0382	?	0.0304*	?
CCCCN(C)CCCNC(=O)C1CC(=O)N(Cc2ccc(OC)cc2)C1 (stereo not drawn)	.	-9.2	i	i	i	i	0.00899	0.00515	0.0314	0.00746	0.019	0.0109
CCOC(=O)CSc1nnc2n(C3CCCCC3)c(=O)c3c4c(sc3n12)CCCC4	-0.89	-8.2	i	i	i	i	.	.	.	.	.	.
O=C(Nc1nc2c(F)cc(F)cc2s1)c1ccccn1	23.2*	-10.5	i	i	i	i	0.0201*	0.105*	0.0306	0.0391*	0.076*	0.015*
Cc1cccc(C(=O)NNC(=O)c2ccc3ccccc3c2)c1	.	.	i	.	.	.	.	.	.	.	.	.
Cc1ccc2nc(CSc3nc(C)cc(C)c3C#N)[nH]c2c1	5.94*	-8.4	i	i	i	i	0.0166	0.00345	0.0246*	0.00612*	0.0145	0.00935
Cc1ccc2nc(NC(=O)c3ccccn3)sc2c1	7.89*	-4.5	i	i	i	i	?	0.0409*	0.0319	0.0175*	0.0362*	0.0112*
CSc1ncc(Cl)c(C(=O)C(C#N)c2nc3c(C)cc(C)cc3c(=O)[nH]2)n1 (stereo not drawn)	5.05*	-4.4	i	i	i	i	0.007	0.0192*	0.0338	0.0163*	?	0.0152*
Cc1ccc(N(CC(=O)NC2CC2)S(=O)(=O)c2ccccc2)c(C)c1	.	-1.8	i	i	i	i	.	.	.	.	.	.
COCCn1c(SCC(=O)N2CCC(C)CC2)nc2c(c1=O)SCC2	.	-4.4	i	i	i	i	.	.	.	.	.	.
C=C(C)CSc1nc2sc3c(c2c(=O)n1-c1ccc(C)cc1)CCN(C)C3	.	-12.8	i	i	i	i	.	.	.	.	.	.
CC(=O)Nc1ccc(S(=O)(=O)NCCC(=O)NNC(=O)c2ccccc2O)cc1	.	.	i	.	.	.	.	.	.	.	.	.
CCOc1ccccc1N(CC(=O)Nc1ccccc1C(=O)N1CCCC1)S(C)(=O)=O	.	-13.1	i	i	i	i	.	.	.	.	.	.
CC(C)OC(=O)c1cc2c(ccn2C)n1CC(=O)N1CCC(Cc2ccccc2)CC1	-5.67*	-9.7	i	i	i	i	0.00637	0.00416	0.0244*	?	0.0138*	0.00994
COc1ccccc1-c1cc(C(=O)N2CCCc3ccccc32)no1	-3.93*	-14.9	i	i	i	i	0.00729	0.00512	0.035	?	0.0161*	0.00951
Cc1ccccc1OCC(=O)N/N=C/C=C/c1ccccc1	-1.01	-5.3	i	i	i	i	.	.	.	.	.	.
CCN(CC(=O)NC1CCS(=O)(=O)C1)c1ccc(S(=O)(=O)N(CC)CC)cc1[N+](=O)[O-] (stereo not drawn)	.	.	i	.	.	.	.	.	.	.	.	.
O=C(C1CCN(S(=O)(=O)c2cccc3nsnc23)CC1)N1CC=C(c2ccccc2)CC1	-0.687	-6.1	i	i	i	i	.	.	.	.	.	.
O=C(NC(=S)NNC(=O)c1cnccn1)c1ccc(Cl)cc1	9.13*	-11.1	i	i	i	i	0.0124	0.0131*	0.0355	?	?	?
SMILES	KCC2 mod	hERG rescue	KCNK3 inh	KCNK9 block	KCNQ1 inh	KCNQ1 pot	KCC2 sec1	KCC2 bumet counter	KCC2 secondary2	HEK293 Tl flux	KCC2 retest ouab	HEK293 Tl flux2
CN(C)c1ccc(C(=O)Nc2ccc(S(=O)(=O)Nc3nccs3)cc2)cc1	.	-13.5	i	i	i	i	.	.	.	.	.	.
CCc1ccc(NC(=S)NC(=O)c2c(-c3ccccc3Cl)noc2C)cc1	16.4*	2.1	i	i	i	i	0.00547	0.0271*	0.0403*	0.0277*	0.0318*	0.0171*
COc1ccc(C2c3cc(OC)c(OC)cc3CCN2C(=O)c2cccc([N+](=O)[O-])c2)cc1OC (stereo not drawn)	.	-4.5	i	i	i	i	.	.	.	.	.	.
CC1CC(C)(C)OC(c2ccc(C(C)C)cc2)O1 (stereo not drawn)	.	.	i	.	.	.	.	.	.	.	.	.
CC(C)Cn1c(=S)[nH]c2cc(Cl)ccc21	92.2*	6.9*	i	i	i	i	?	0.0972*	?	0.0834*	0.078*	0.0633*
COc1ccc(N/C=C/c2nc(SC)nnc2C)cc1	-2.96*	-11.2	i	i	i	i	0.00681	0.0022*	0.0238*	0.004*	0.012*	0.00771*
Cc1nn(C)c(C)c1S(=O)(=O)N(CC(=O)N1CCc2ccccc2C1)c1ccc(C(C)C)cc1	.	-15.0	i	i	i	i	?	0.00494	0.0253*	?	0.0144*	0.00935

Assay outcomes: PubChem BioAssay, several laboratories
